From publication PMC7037572 (Journal of Advanced Research, 2020)

Tests used:
Format in all cases: cell-based
Settings in all cases: pre-treated 1 h, MSU 500 μg/ml 12 h
NLRP3 inflammasome = experiment: Western blot of NLRP3, ASC and Caspase-1 p20 in MSU-treated THP-1 cells
Procedure, shortened: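 THP-1 cells (PMA-differentiated, pre-treated 1 h, MSU 500 μg/ml 12 h) were lysed in RIPA buffer. Lysates were resolved by 8–12% SDS-PAGE and transferred to PVDF. After blocking, membranes took primary antibodies overnight at 4 °C, three TBST washes and HRP secondary antibodies for 2 h, with ECL detection. n = 4 per group; mean ± SD; one-way ANOVA/Tukey.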

MSU-treated THP-1 cells [1] = experiment: IL-1β in culture supernatants of MSU-treated THP-1 cells
Procedure, shortened: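 PMA-differentiated THP-1 cells (ATCC) were pre-treated 1 h with the test compound or a reference P2Y14R antagonist, then stimulated with MSU (500 μg/ml) for 12 h. IL-1β in collected culture supernatants was measured by ELISA kit. n = 4 per group; mean ± SD; one-way ANOVA with Tukey test, p < 0.05.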

MSU-treated THP-1 cells [2] = experiment: cAMP levels in MSU-treated THP-1 cells

In the case of `O=C(O)c1cc(-c2ccc(C3CCNCC3)cc2)c2ccc(-c3ccc(C(F)(F)F)cc3)cc2c1` [PPTN], the “effect on MSU-increased protein expressions of NLRP3, ASC and Caspase-1 p20” value (NLRP3 inflammasome) is reported as “reversed”, the “effect on IL-1β release into the supernatant” value (MSU-treated THP-1 cells [1]) is reported as “apparently inhibited the release of IL-1β” and the “effect on MSU-induced decrease of cAMP concentrations” value (MSU-treated THP-1 cells [2]) is reported as “reversed”.
